Bioassay records as filed in PubChem.
Most compounds without a hit are left out; they make up all but 2.1% or so of the library.
M1 antag – blocks human M1 muscarinic receptor | 360,000 compounds, 1.3% hits | inhibition, % at 3 µM | P11229 | CHO-K1 hM1, Fluo-8 calcium fluorescence, ACh EC80 antagonist;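 active = percent inhibition above its own plate's cutoff, namely the mean of that plate's compound wells plus 3 SD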;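 note: peak over basal fluorescence ratio during 140 s after agonist addition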
CHRM5 PAM – potentiates acetylcholine response at human M5 receptor. P08912. CHO-K1 hM5, Fluo-8 calcium, ACh EC20 PAM; 0% = ACh EC20, 100% = ACh EC100. activation, % at 3 µM. 360,000 compounds, 0.3% hits. AID 624038;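 active = activation above the run cutoff, the mean activation of all test compounds plus 3 SD, cut at about 18% in these data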
Target sequence (P08912 whole entry, looked up): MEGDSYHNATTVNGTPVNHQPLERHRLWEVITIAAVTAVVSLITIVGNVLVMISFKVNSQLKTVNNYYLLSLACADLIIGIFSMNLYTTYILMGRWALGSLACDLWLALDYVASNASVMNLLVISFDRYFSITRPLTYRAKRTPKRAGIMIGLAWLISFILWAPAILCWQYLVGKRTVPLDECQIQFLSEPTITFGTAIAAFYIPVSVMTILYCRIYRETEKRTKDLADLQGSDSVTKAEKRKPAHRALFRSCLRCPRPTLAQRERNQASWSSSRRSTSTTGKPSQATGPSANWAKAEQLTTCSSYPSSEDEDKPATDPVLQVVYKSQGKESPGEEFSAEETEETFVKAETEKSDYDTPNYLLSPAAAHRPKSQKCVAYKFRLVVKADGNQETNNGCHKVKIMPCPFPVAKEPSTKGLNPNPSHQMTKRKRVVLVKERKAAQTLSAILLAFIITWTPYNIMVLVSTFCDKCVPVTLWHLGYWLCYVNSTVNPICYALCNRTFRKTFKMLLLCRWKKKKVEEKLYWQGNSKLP
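System: CHO-K1 cell line with stable human muscarinic M5 receptor expression | Also added: EC20 acetylcholine as agonist stimulus | Compound: One concentration, 3 µM final (nominal) | Timing: Fluo-8 loading 80 min at 37 °C plus 30 min room temperature | Measured by: Fluo-8 calcium dye fluorescence, kinetic read | Read-out basis: % activation, ACh-normalized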
M5 ag – agonists of human muscarinic M5 receptor (CHRM5). 360,000 compounds, 0.19% hits. CHO-K1 hM5 cells, Fluo-8 calcium fluorescence; 0% DMSO wells, 100% maximal acetylcholine response. P08912. activation, % at 3 µM;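 active = activation above the run's mean over test compounds plus 3 SD, cut at about 23% in these data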;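 note: signal is peak over basal fluorescence ratio across the kinetic read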
CHRM5 antagonist – antagonists of human muscarinic M5 receptor (CHRM5). CHO-hM5 cells, Fluo-8 calcium fluorescence, ACh EC80. inhibition, % at 3 µM. 360,000 compounds, 0.59% hits. AID 624040;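 active = inhibition above a per-plate cutoff, the mean of that plate's test compounds plus 3 SD, cut at about 27% in these data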
M1 ag – human M1 muscarinic receptor agonism. P11229. CHO-K1 hM1, Fluo-8 calcium fluorescence, agonist mode; 0% DMSO, 100% acetylcholine EC100. activation, % at 3 µM. 360,000 compounds, 0.33% hits. AID 588814;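 active = activation above the run's mean compound activation plus 3 SD, cut at about 16% in these data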;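 note: peak over basal fluorescence ratio within a 140 s kinetic read after compound addition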
CHRM1 PAM – human CHRM1 positive allosteric modulation; P11229; CHO-K1 hM1, Fluo-8 calcium fluorescence, ACh EC20; 0% = ACh EC20, 100% = maximal ACh; activation, % at 3 µM; 360,000 compounds, 0.088% hits; in the data active = activation above about 19%, passing the limit was not always enough
Numbers stand for hits; 0 = inactive.

SMILES	M1 antag	CHRM5 PAM	M5 ag	CHRM5 antagonist	M1 ag	CHRM1 PAM
O=C(O)c1cc([N+](=O)[O-])ccc1NCc1ccccc1	0	0	0	0	0	0
C[N+](C)(C)CCN(Cc1ccc(Cl)cc1)c1ccccn1	26	0	0	0	19	0
CCN(CC)CCOC(=O)C12CC3CC(CC(C3)C1)C2	41	0	0	0	0	0
CC(C)Cn1c(N)c(C(=O)COC(=O)c2cccc(F)c2)c(=O)n(C)c1=O	0	0	0	0	0	0
Oc1ccc(Oc2ccc3c(C(F)(F)F)cc(C(F)(F)F)nc3n2)cc1	0	0	0	0	0	0
CCCC(=O)N(Cc1cc(=O)[nH]c2ccccc12)c1ccc(C)cc1	56.9	0	0	0	0	0
NCCc1nnc(SCc2ccccc2Cl)o1	0	0	0	0	0	0
CN1CCC(C2(O)c3ccccc3CCc3ccccc32)CC1	57.4	0	0	37.4	0	0
CCOC(=O)C1CCCN(CC(O)COc2ccc(OC)cc2C(C)(C)C)C1 (configuration not stated)	32	0	0	0	60	0
CC1CCN(CC(=O)N2CCN(c3ccccc3)CC2)CC1	0	0	0	0	0	0
C[C@@H]1CN([C@H](C)CO)C(=O)c2cc(NC(=O)Nc3ccc(C(F)(F)F)cc3)ccc2O[C@H]1CN(C)S(=O)(=O)c1cccs1	0	0	0	0	0	0
CS(=O)(=O)c1ccc(C(=O)Nc2cc(-c3ccccc3)nn2-c2ccccc2)cc1	0	0	0	0	0	0
CC(=O)Nc1ccc(S(=O)(=O)N2CCN=C2c2ccccc2)cc1	0	0	0	0	0	0
Cc1nc2sccn2c(=O)c1S(=O)(=O)NCc1ccccc1Cl	0	0	0	0	0	0
CCN(CC)CCNc1nc2c(c(=O)[nH]c(=O)n2C)n1CC(O)COc1ccc(Cl)cc1Cl (configuration not stated)	0	0	0	0	0	0
COc1ccc(N2C(=O)c3cccc4c(N(C)CCO)ccc(c34)C2=O)cc1	0	0	24.1	0	0	0
CN(Cc1ccccc1OCCO)CC1CCCN(CCc2ccc(Cl)cc2)C1 (configuration not stated)	51.2	0	0	0	0	0
CCOC(=O)c1c(C(C)(C)C)oc2ccc(OCC#N)cc12	28	0	0	0	0	0
CCCc1nnc(SCC(=O)Nc2nccs2)o1	0	0	0	0	0	0
O=C(c1ccc2c(c1)OCO2)C1CCCN(Cc2ccc3nsnc3c2)C1 (configuration not stated)	78	0	0	0	0	0
C/C(=N\NC(=O)c1c(Cl)c(C)nn1C)c1ccc(NC(=O)c2ccncc2)cc1	0	0	0	0	0	0
N#C/C(=C\c1ccccc1)C(=O)NC(=O)Oc1ccccc1	0	0	0	0	0	0
Cc1onc(-c2ccccc2)c1CNC(=O)Nc1ccc(C(F)(F)F)cc1	0	0	0	38	0	0
COCCNC(=O)C(c1ccc(C)o1)N(Cc1ccc(OC)cc1)C(=O)Cn1nnc2ccccc21 (configuration not stated)	0	0	0	0	23.1	0
Cc1ccc(N(CC(=O)NCc2ccco2)C(=O)CCC(=O)Nc2ccccn2)cc1C	0	0	0	0	0	0
COc1ccc(NC(=O)CN(C)C(=O)c2cc(-c3ccc(Cl)cc3)nc3ccccc23)cc1	0	0	0	0	0	0
O=[N+]([O-])c1cc(C(F)(F)F)cc([N+](=O)[O-])c1NCCNC(=S)Nc1cccc(F)c1	0	0	0	28	0	0
CC1CCCC(NC(=O)c2ccc3c(SCC(=O)O)c4c(nc3c2)CCC4)C1C (configuration not stated)	39	0	0	0	0	0
COc1ccc2[nH]c(=O)c(CN(Cc3cccs3)S(=O)(=O)c3cccc4nsnc34)cc2c1	31.5	0	0	0	0	0
